Experimental findings from ChEMBL document CHEMBL1132284, “Potent, orally active GPIIb/IIIa antagonists containing a nipecotic acid subunit. Structure-activity studies leading to the discovery of RWJ-53308” (J Med Chem, 1999) are described below.

Broadly, the pIC50 is the negative decadic logarithm of the IC50, by convention in mol/L. A higher pIC50 goes with a low IC50.

pIC50: −log10 of the molar value.

For the first assay, the system named is Canis familiaris. The assay is described as follows: Inhibitory activity tested in ex vivo (canine) against ADP-induced platelet aggregation at the dose of 10 mg/kg.
Settings: not given
It is filed as functional, Canis lupus familiaris.
Turning to `CN1CCC(CCC(=O)N2CCC[C@@H](C(=O)N[C@H](CC(=O)O)c3ccc4c(c3)OCO4)C2)CC1`, the Duration amounted to 120 min.

A further assay deals with Integrin alpha-IIb/beta-3 (Homo sapiens, UniProt P05106+P08514). The assay is described as follows: In vitro inhibition of biotinylated fibrinogen binding to immobilized fibrinogen receptor. In kind it is protein-complex assay.
Sequence of Integrin alpha-IIb/beta-3 (P05106 27-788 limits assumed): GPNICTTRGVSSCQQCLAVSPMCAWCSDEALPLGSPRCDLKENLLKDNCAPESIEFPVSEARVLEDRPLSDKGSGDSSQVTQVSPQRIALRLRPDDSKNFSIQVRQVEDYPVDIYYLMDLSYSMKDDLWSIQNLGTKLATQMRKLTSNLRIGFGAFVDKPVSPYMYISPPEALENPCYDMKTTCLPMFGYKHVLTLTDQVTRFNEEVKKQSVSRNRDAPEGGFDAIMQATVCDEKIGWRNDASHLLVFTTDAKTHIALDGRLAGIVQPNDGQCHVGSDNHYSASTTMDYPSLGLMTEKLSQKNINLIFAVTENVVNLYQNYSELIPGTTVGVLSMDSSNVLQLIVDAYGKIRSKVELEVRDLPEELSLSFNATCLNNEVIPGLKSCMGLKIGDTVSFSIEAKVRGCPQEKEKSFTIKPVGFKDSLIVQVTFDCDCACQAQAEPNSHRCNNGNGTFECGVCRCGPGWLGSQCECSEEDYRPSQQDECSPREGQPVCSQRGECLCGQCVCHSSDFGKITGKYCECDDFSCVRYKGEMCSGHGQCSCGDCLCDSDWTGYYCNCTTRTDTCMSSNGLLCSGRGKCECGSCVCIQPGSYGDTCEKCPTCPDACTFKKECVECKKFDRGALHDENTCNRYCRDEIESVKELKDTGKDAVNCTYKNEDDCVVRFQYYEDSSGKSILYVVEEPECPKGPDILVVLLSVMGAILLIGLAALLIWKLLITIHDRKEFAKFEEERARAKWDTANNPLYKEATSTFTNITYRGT
Sequence of Integrin alpha-IIb/beta-3 (P08514 32-887 limits assumed): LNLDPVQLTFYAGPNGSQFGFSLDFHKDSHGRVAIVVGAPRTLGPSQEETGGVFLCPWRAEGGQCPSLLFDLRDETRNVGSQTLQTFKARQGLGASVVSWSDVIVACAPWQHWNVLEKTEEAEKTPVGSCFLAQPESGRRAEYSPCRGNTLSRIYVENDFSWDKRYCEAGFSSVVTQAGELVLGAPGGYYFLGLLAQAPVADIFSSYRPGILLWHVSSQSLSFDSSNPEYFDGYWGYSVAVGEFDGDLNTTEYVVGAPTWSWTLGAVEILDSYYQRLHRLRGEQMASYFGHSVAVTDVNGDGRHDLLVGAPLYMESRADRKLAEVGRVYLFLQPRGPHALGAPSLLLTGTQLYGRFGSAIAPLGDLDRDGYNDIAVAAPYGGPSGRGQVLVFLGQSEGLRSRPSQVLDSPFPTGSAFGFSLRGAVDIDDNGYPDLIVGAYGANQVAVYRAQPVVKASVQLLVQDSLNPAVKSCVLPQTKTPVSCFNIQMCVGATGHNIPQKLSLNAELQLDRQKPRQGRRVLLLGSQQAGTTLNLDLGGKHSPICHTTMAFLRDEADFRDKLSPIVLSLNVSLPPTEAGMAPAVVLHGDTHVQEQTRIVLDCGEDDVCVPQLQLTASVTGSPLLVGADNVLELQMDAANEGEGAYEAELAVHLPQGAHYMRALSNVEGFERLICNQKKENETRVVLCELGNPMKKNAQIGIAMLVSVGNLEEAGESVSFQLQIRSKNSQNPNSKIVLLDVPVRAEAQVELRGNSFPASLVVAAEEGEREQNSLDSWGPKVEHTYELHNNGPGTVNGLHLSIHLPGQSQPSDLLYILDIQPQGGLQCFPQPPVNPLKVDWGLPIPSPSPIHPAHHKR
Sequence of Integrin alpha-IIb/beta-3 (P08514 891-1039 limits assumed): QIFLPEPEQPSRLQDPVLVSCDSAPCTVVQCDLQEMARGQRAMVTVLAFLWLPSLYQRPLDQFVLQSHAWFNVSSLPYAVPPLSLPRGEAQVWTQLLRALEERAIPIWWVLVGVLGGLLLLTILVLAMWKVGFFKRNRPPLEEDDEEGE
Settings: not given
In short, it runs like this: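 Binding of biotinylated fibrinogen to immobilized purified GPIIb/IIIa, solid phase; IC50; n = 2.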
For the compound `CN1CCC(CCC(=O)N2CCC[C@@H](C(=O)N[C@H](CC(=O)O)c3ccc4c(c3)OCO4)C2)CC1`, the pIC50 was 9.62.
Same read-out and setting: the figure for `O=C(O)C[C@@H](NC(=O)[C@@H]1CCCN(C(=O)CCC2CCNCC2)C1)c1ncc(C(F)(F)F)cc1Cl` is 7.18; for `COC(=O)C[C@H](NC(=O)[C@@H]1CCCN(C(=O)CCC2CCNCC2)C1)c1cccnc1` it is 8.14; for `O=C(O)C(O)CNC(=O)[C@@H]1CCCN(C(=O)CCC2CCNCC2)C1` (stereo not given in full) it is 8.46.
Regarding `O=C(N[C@H](Cc1ccccc1)[C@@H](O)C(=O)O)[C@@H]1CCCN(C(=O)CCC2CCNCC2)C1`, the pIC50 was 7.75.
The same measure, in the same setting: the figure for `CC(C)(C)C#C[C@H](CC(=O)O)NC(=O)[C@@H]1CCCN(C(=O)CCC2CCNCC2)C1` is 8.25; for `O=C(O)CC(NC(=O)C1CCCN(C(=O)CCC2CCNCC2)C1)c1cncc(-c2cccs2)c1` (stereo not given) it is 8.82.
On the same count and under the same terms, the figure for `O=C(O)C[C@H](NC(=O)[C@@H]1CCCN(C(=O)CCC2CCNCC2)C1)c1cncc(-c2ccccc2)c1` is 9.28; for `O=C(O)CC(NC(=O)C1CCCN(C(=O)CCC2CCNCC2)C1)c1cncc(-c2cc3ccccc3o2)c1` (stereo not given) it is 7.44; for `CCOC(=O)C[C@@H](NC(=O)[C@@H]1CCCN(C(=O)CCC2CCNCC2)C1)c1ccc2c(c1)OCO2` it is 7.32.
On the same count and under the same terms, for `O=C(O)C[C@@H](NC(=O)[C@@H]1CCCN(C(=O)CCC2CCNCC2)C1)c1cccs1` the value was 10.00; for `N=CN1CCC(CCC(=O)N2CCC[C@@H](C(=O)N[C@@H](CC(=O)O)c3cccnc3)C2)CC1`, 9.12; for `COc1ccccc1-c1cncc(C(CC(=O)O)NC(=O)C2CCCN(C(=O)CCC3CCNCC3)C2)c1` (stereo not given), 7.92.
The compound `C[C@H](CC(=O)O)NC(=O)[C@@H]1CCCN(C(=O)CCC2CCNCC2)C1` had a negative-log IC50 (pIC50) of 7.87.
On to `O=C(O)C[C@H](NC(=O)[C@@H]1CCCN(C(=O)CCC2CCNCC2)C1)c1cncc(CCc2ccccc2)c1`, for which the pIC50 was 9.18.
`O=C(O)C[C@@H](Cc1ccccc1)NC(=O)[C@@H]1CCCN(C(=O)CCC2CCNCC2)C1` showed a negative-log IC50 (pIC50) of 9.43.
The same measure, in the same setting: the figure for `C#C[C@H](CC(=O)OCC)NC(=O)CCC(=O)Nc1ccc(C(=N)N)cc1` [XEMILOFIBAN] is 8.70; for `O=C(O)C[C@@H](NC(=O)[C@@H]1CCCN(C(=O)CCC2CCNCC2)C1)c1cccnc1` it is 9.44.
Take `O=C(O)C[C@H](NC(=O)[C@@H]1CCCN(C(=O)CCC2CCNCC2)C1)c1cncc(C#Cc2ccccc2)c1`: the pIC50 is 9.07.
`CC(C)(C)C#C[C@@H](CC(=O)O)NC(=O)[C@@H]1CCCN(C(=O)CCC2CCNCC2)C1`: the pIC50 was 7.38.
Same read-out and setting: for `O=C(O)CC(NC(=O)C1CCCN(C(=O)CCC2CCNCC2)C1)c1cncc(-c2ccc3ccccc3c2)c1` (stereo not given) the value was 7.24.
On the same count and under the same terms, for `O=C(O)C[C@H](NC(=O)[C@H]1CN(C(=O)CCC2CCNCC2)CCN1)c1cccnc1` the value was 8.77; for `O=C(O)C[C@@H](NC(=O)[C@@H]1CCCN(C(=O)CCC2CCNCC2)C1)c1ccc2c(c1)OCO2`, 9.30; for `Nc1cccc(-c2cncc(C(CC(=O)O)NC(=O)C3CCCN(C(=O)CCC4CCNCC4)C3)c2)c1` (stereo not given), 8.44.
With `O=C(O)C[C@H](NC(=O)[C@@H]1CCN(C(=O)/C=C/C2CCNCC2)C1)c1cccnc1`, the pIC50 is 9.24.

The next assay has as its system Canis familiaris. As to the kind of experiment: Inhibitory activity tested in ex vivo (canine) against ADP-induced platelet aggregation at the dose of 1 mg/kg. It is filed as functional, Canis lupus familiaris.
Settings: not given
In short, it runs like this: (§1)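 Fasted mongrel dogs (8–22 kg, n = 3) given compound orally by stomach tube in 10 mL water. Citrated cephalic-vein blood drawn pre-dose and at 30, 60, 90, 120, 180, 240, 360 min. PRP adjusted to 300 000/μL with PPP, warmed 2 min at 37 °C, and aggregated with 20 μM ADP, read as light transmission. Inhibition is drug versus vehicle; duration is time at ≥50% inhibition.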
For `O=C(O)C[C@H](NC(=O)[C@@H]1CCCN(C(=O)CCC2CCNCC2)C1)c1cncc(C#Cc2ccccc2)c1`, the Duration is listed as under 30 min.

For a further assay, the system named is Canis familiaris. As to the kind of experiment: Ex vivo duration of inhibition of ADP-induced canine platelet aggregation by 3 mg/kg. It is filed as functional, Canis lupus familiaris.
Settings: not given
In short, it runs like this:
as §1
For the compound `O=C(O)C[C@@H](NC(=O)[C@@H]1CCCN(C(=O)CCC2CCNCC2)C1)c1ncc(C(F)(F)F)cc1Cl`, the Duration is listed as 30 min.
On the same count and under the same terms, the figure for `COC(=O)C[C@H](NC(=O)[C@@H]1CCCN(C(=O)CCC2CCNCC2)C1)c1cccnc1` is 60 min; for `CCOC(=O)C[C@@H](NC(=O)[C@@H]1CCCN(C(=O)CCC2CCNCC2)C1)c1ccc2c(c1)OCO2` it is under 30 min; for `N=CN1CCC(CCC(=O)N2CCC[C@@H](C(=O)N[C@@H](CC(=O)O)c3cccnc3)C2)CC1` it is 90 min.
On the same count and under the same terms, for `O=C(O)C[C@H](NC(=O)[C@@H]1CCCN(C(=O)CCC2CCNCC2)C1)c1cncc(CCc2ccccc2)c1` the value was 180 min; for `C#C[C@H](CC(=O)OCC)NC(=O)CCC(=O)Nc1ccc(C(=N)N)cc1` [XEMILOFIBAN], over 180 min; for `O=C(O)C[C@@H](NC(=O)[C@@H]1CCCN(C(=O)CCC2CCNCC2)C1)c1cccnc1`, 360 min.
On the same count and under the same terms, the figure for `O=C(O)C[C@@H](NC(=O)[C@@H]1CCCN(C(=O)CCC2CCNCC2)C1)c1ccc2c(c1)OCO2` is 180 min; for `O=C(O)C[C@H](NC(=O)[C@@H]1CCN(C(=O)/C=C/C2CCNCC2)C1)c1cccnc1` it is 360 min.

For the next assay, the species on record is Homo sapiens. The assay is described as follows: In vitro inhibitory potency against human gel filtered platelet (GFP) aggregation. It is filed as functional. Conditions: Homo sapiens. In short, it runs like this:
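Human gel-filtered platelets, aggregation induced by thrombin; IC50; n = 2.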
Consider `CN1CCC(CCC(=O)N2CCC[C@@H](C(=O)N[C@H](CC(=O)O)c3ccc4c(c3)OCO4)C2)CC1`, for which the negative logarithm of the IC50 (pIC50) is 6.08.
On the same count and under the same terms, for `O=C(O)C[C@@H](NC(=O)[C@@H]1CCCN(C(=O)CCC2CCNCC2)C1)c1ncc(C(F)(F)F)cc1Cl` the value was 4.93.
Same read-out and setting: the figure for `COC(=O)C[C@H](NC(=O)[C@@H]1CCCN(C(=O)CCC2CCNCC2)C1)c1cccnc1` is 4.39; for `O=C(O)C(O)CNC(=O)[C@@H]1CCCN(C(=O)CCC2CCNCC2)C1` (stereo not given in full) it is 5.80; for `O=C(N[C@H](Cc1ccccc1)[C@@H](O)C(=O)O)[C@@H]1CCCN(C(=O)CCC2CCNCC2)C1` it is 6.68.
In the case of `CC(C)(C)C#C[C@H](CC(=O)O)NC(=O)[C@@H]1CCCN(C(=O)CCC2CCNCC2)C1`, the pIC50 is 4.51.
The same measure, in the same setting: the figure for `O=C(O)C[C@H](NC(=O)[C@@H]1CCCN(C(=O)CCC2CCNCC2)C1)c1cncc(-c2ccccc2)c1` is 7.15.
Still for that read-out and setting: the figure for `CCOC(=O)C[C@@H](NC(=O)[C@@H]1CCCN(C(=O)CCC2CCNCC2)C1)c1ccc2c(c1)OCO2` is 4.44.
Still for that read-out and setting: the figure for `O=C(O)C[C@@H](NC(=O)[C@@H]1CCCN(C(=O)CCC2CCNCC2)C1)c1cccs1` is 7.05; for `N=CN1CCC(CCC(=O)N2CCC[C@@H](C(=O)N[C@@H](CC(=O)O)c3cccnc3)C2)CC1` it is 6.46; for `C[C@H](CC(=O)O)NC(=O)[C@@H]1CCCN(C(=O)CCC2CCNCC2)C1` it is 5.10.
`O=C(O)C[C@H](NC(=O)[C@@H]1CCCN(C(=O)CCC2CCNCC2)C1)c1cncc(CCc2ccccc2)c1` showed a pIC50 of 7.52.
Same read-out and setting: for `O=C(O)C[C@@H](Cc1ccccc1)NC(=O)[C@@H]1CCCN(C(=O)CCC2CCNCC2)C1` the value was 6.01; for `C#C[C@H](CC(=O)OCC)NC(=O)CCC(=O)Nc1ccc(C(=N)N)cc1` [XEMILOFIBAN], 6.52.
Same read-out and setting: the figure for `O=C(O)C[C@@H](NC(=O)[C@@H]1CCCN(C(=O)CCC2CCNCC2)C1)c1cccnc1` is 7.22; for `O=C(O)C[C@H](NC(=O)[C@@H]1CCCN(C(=O)CCC2CCNCC2)C1)c1cncc(C#Cc2ccccc2)c1` it is 7.40.
Compound `O=C(O)C[C@H](NC(=O)[C@H]1CN(C(=O)CCC2CCNCC2)CCN1)c1cccnc1` showed a pIC50 of 6.22.
The same measure, in the same setting: the figure for `O=C(O)C[C@@H](NC(=O)[C@@H]1CCCN(C(=O)CCC2CCNCC2)C1)c1ccc2c(c1)OCO2` is 7.70; for `O=C(O)C[C@H](NC(=O)[C@@H]1CCN(C(=O)/C=C/C2CCNCC2)C1)c1cccnc1` it is 6.85.
